{"source": "ChEMBL document CHEMBL1139758", "about": "“Second generation of alpha-tocopherol analogs-nitric oxide donors: Synthesis, physicochemical, and biological characterization” (Bioorg Med Chem, 2007)", "key": {"Aorta [1]": {"test_system": "Aorta", "experiment": "Vasodilation of noradrenaline-induced contraction of Wistar Kyoto rat thoracic aorta at 20 uM", "format": "functional", "in_short": "(§1)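 Thoracic aorta rings (4 mm) from heparinized, pentobarbital-anaesthetized (40 mg/kg ip) Wistar Kyoto rats (250–300 g). Compounds added in DMSO to the organ bath once contraction reached a plateau; α-tocopherol, Trolox and vehicle served as controls. Where used, ODQ (1 µM) was added at least 10 min before the compound.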"}, "Aorta [2]": {"test_system": "Aorta", "experiment": "Vasodilation of noradrenaline-induced contraction of Wistar Kyoto rat thoracic aorta at 10 uM", "format": "functional", "in_short": "as §1"}, "THP-1": {"test_system": "THP-1", "experiment": "Cytotoxicity against human THP1 cells by MTT assay", "format": "functional, cell-based", "in_short": "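Phorbol ester (100 ng/mL)-differentiated THP-1 cells, seeded 1 × 10^5/well in RPMI with fetal serum, attached 48 h at 37 °C in 5% CO2, then exposed 24 h to compounds at 1–500 µM. MTT added to 0.2 mg/mL for 3 h at 37 °C, formazan dissolved in DMSO, A560 read. IC50 is the concentration halving control absorbance; mean of at least three determinations.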"}, "J774": {"test_system": "J774", "experiment": "Cytotoxicity against mouse J774 cells by MTT assay", "format": "cell-based", "in_short": "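J774.1 macrophages, kept in DMEM with 10% heat-inactivated FCS, seeded 1 × 10^5/well in RPMI with fetal serum and left to attach 48 h (37 °C, 5% CO2). Compounds at 1–500 µM for 24 h. Viability by MTT reduction (0.2 mg/mL, 3 h, 37 °C), formazan in DMSO, A560.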"}}, "data": [{"smiles": "CC(=O)Oc1c(C)c(C)c2c(c1C)CCC(C)(C(=O)O)O2", "note": "(stereo not given)", "values": [{"measurement": "Activity", "setting": "Aorta [1]", "result": 0, "unit": "%"}]}, {"smiles": "Cc1c(C)c2c(c(C)c1OCc1c(S(=O)(=O)c3ccccc3)no[n+]1[O-])CCC(C)(CCCC(C)CCCC(C)CCCC(C)C)O2", "note": "(stereo not given)", "values": [{"measurement": "Activity", "setting": "Aorta [2]", "result": 15, "unit": "%"}]}, {"smiles": "Cc1c(C)c2c(c(C)c1O)CC[C@@](C)(CCC[C@H](C)CCC[C@H](C)CCCC(C)C)O2", "note": "[ALPHA-TOCOPHEROL]", "values": [{"measurement": "IC50", "setting": "THP-1", "result": "> 500", "unit": "µM"}, {"measurement": "IC50", "setting": "J774", "result": "> 500", "unit": "µM"}]}, {"smiles": "CC(=O)Oc1c(C)c(C)c2c(c1C)CCC(C)(CCCC(C)CCCC(C)CCCC(C)C)O2", "note": "(stereo not drawn) [alpha-TOCHOPHERYL ACETATE]", "values": [{"measurement": "Activity", "setting": "Aorta [1]", "result": 0, "unit": "%"}]}]}
